Compounds with a hit are over-represented: about 4.2% of the library has one in this group of screens.
M18AAP inhibitor: PfM18AAP inhibitors, malaria aminopeptidase, primary screen, biochemical, QFRET, recombinant enzyme; M18 aspartyl aminopeptidase (Plasmodium falciparum 3D7); 290,000 compounds, 1.2% hits; H-Glu-NHMec fluorogenic cleavage; inhibition, % at 7.35 µM; AID 1822, 2009;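 active means inhibition above the campaign mean inhibition over all tested compounds plus 3 SD, cut at about 28% in these data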;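 further: 0% = plate median of test compound wells and 100% = 2 mM ZnCl2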
SENP1 inh: human SENP1 catalytic domain inhibitors, primary screen, biochemical, FRET, uHTS; 360,000 compounds, 0.21% hits; Sentrin-specific protease 1 (Homo sapiens), Q9P0U3; recombinant SENP1 catalytic domain, CyPet-SUMO1-YPet FRET cleavage; AID 624204, 2012; inhibition, % at 10 µM;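 active means inhibition at least 30% at 10 µM, raw YFP signal under a set limit, fluorescence ratio 0.5 to 1.5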;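 further: 0% = enzyme with DMSO and 100% = no enzyme wells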
Target sequence (Q9P0U3 419-644 limits assumed): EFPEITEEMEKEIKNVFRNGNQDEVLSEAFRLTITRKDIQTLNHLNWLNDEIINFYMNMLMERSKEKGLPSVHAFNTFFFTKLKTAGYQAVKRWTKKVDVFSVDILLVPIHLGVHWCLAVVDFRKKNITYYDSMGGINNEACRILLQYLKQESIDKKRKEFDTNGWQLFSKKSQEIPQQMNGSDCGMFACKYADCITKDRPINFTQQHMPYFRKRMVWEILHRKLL
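Controls: no-enzyme wells low, DMSO-plus-enzyme wells high control. Test system: human recombinant His6-tagged SENP1 catalytic domain enzyme. Reagent: SFCypet-SUMO1-SFYpet FRET protein substrate, 25 nM final. Doses: one dose per compound, 10 µM, 0.5% DMSO. Detection: FRET, CFP and YFP emission. Timing: 50 min reaction at room temperature.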
FXN GAA850 act: FXN promoter activators, primary screen, cell-based, luciferase luminescence, HEK293 lucGAA850 | HEK293 lucGAA850 FXN promoter luciferase reporter, 24 h; percent of 10 µM SAHA response | activation, % at 6 µM | 360,000 compounds, 0.56% hits | AID 540364, 2011;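 active means activation above the average of all compounds screened plus 3 SD, cutoff fixed separately per campaign, cut at about 7.5% in these data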;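 further: 0% = DMSO wells and 100% = 10 µM SAHA wells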
CTSL1 counter: Fasciola hepatica cathepsin L1 inhibitors, primary screen, counter-screen for PFM18AAP inhibitor project, biochemical, QFRET, fluorogenic peptide substrate; inhibition, % at 5.96 µM; 300,000 compounds, 0.49% hits; AID 1906, 2009; recombinant F. hepatica cathepsin L1, Z-Leu-Arg-MCA fluorescence;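 active means inhibition above the mean of all tested compounds plus 3 SD, set per screening campaign, cut at about 17% in these data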;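 further: 0% = plate median of test compound wells and 100% = 1 µM Z-Phe-Ala-diazomethylketone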
AHR act: AHR activators, primary screen, cell-based, luminescence, luciferase reporter, human. AHR-responsive luciferase reporter cells. activation, % at 5 µM. 320,000 compounds, 2.5% hits; in the data active means activation above about 47%;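 further: 0% = vehicle wells and 100% = reference agonist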
HDAC3 inh: HDAC3 deacetylase inhibitors, primary screen, biochemical, fluorescence, cell-free homogeneous. Histone deacetylase 3 (Homo sapiens), O15379. recombinant HDAC3, fluorogenic peptide/trypsin coupled. inhibition, % at 8.3 µM. 320,000 compounds, 0.15% hits. AID 2718, 2010; in the data active means inhibition above about 26%, passing the limit was not always enough
Starred values were filed as active, the others as inactive; u = inconclusive; x = no result shown.

SMILES	M18AAP inhibitor	SENP1 inh	FXN GAA850 act	CTSL1 counter	AHR act	HDAC3 inh
CC(=NCc1cccnc1)C1=C(O)c2ccccc2C1=O	-2	2	2	-1	74*	13
OCc1ccccc1-c1ccc2nncn2c1	x	-2	0	x	x	x
C#CCOc1c(Cl)cc(/C=N/NC(N)=S)cc1OCC	-1	-1	3	80*	0	1
Cc1cccc(OCc2nnc(SCC(=O)NCc3ccc4c(c3)OCO4)o2)c1	x	-2	-2	x	x	x
Cc1noc(C)c1C(=O)N(CC(=O)Nc1ccccc1Br)Cc1ccco1	x	0	1	x	-2	9
COc1ccc(/C=C2\SC(=S)N(CCC(=O)NC3C=CS(=O)(=O)C3)C2=O)cc1 (stereo unspecified)	9	-26	-2	2	-5	2
Nc1sccc1C(=O)N1CCN(c2ccccc2)CC1	x	3	x	x	x	x
CC1=NN(c2ccccc2)C(=O)/C1=C\c1c(C)[nH]n(-c2ccccc2)c1=O	2	3	3	-2	10	0
c1cc2cc(-c3c(-c4ccc5c(c4)OCO5)noc3-c3ccsc3)ccc2[nH]1	6	1	1	-1	49*	-3
COCCCN1C(=O)c2ccc(C(=O)Nc3ccccc3OC)cc2C1=O	-3	0	-1	3	67*	2
O=S(CC(O)(c1ccccc1)c1ccccc1)CC(O)(c1ccccc1)c1ccccc1	x	1	-7	x	x	x
COc1ccc(-c2cc(C(=O)N3CC4(C)CC3CC(C)(C)C4)no2)cc1OC (stereo unspecified)	0	2	0	17*	3	-6
Cc1cc(C)cc(NC2=NC3(CCCCC3)N=C(N)N2)c1	-3	4	0	2	56*	-5
Oc1ccc(N=C/C=C/c2cccc(Br)c2)cc1-c1nc2ccccc2s1	-3	-26	14*	-2	34	-9
Cc1ccc(NC(=O)C(C)Sc2nnc3n2CCCCC3)cc1S(=O)(=O)N1CCOCC1 (stereo unspecified)	x	2	-1	x	x	x
S=C(Nc1ccc2c(c1)OCO2)Nc1ccc2c(c1)OCO2	5	-9	2	0	68*	-4
Cc1cc2ncn(/N=C/c3ccc4c(c3)OCO4)c2cc1C	5	2	3	-2	55*	1
O=C(CNC(=O)C1CCCCC1)OCn1nnc2ccccc2c1=O	0	1	0	56*	3	9
CCC(=O)Nc1ccc(Cl)c(NC(=O)c2ccccc2OC)c1	-19	1	1	1	51*	-3
N#CC1=C(N)OC2=C(C(=O)CCC2)C1c1cc2c(cc1Br)OCO2 (stereo unspecified)	3	-142	1	2	2	-3
COc1cccc(N(C(=O)c2ccco2)c2nc(-c3sc(NC(=O)c4ccco4)nc3C)cs2)c1	4	-16	-7	1	65*	-1
COc1ccc(NC(=O)C2CC3CCC2C3)c(OC)c1 (stereo unspecified)	x	2	3	1	2	5
COC(=O)Nc1nnc(-c2ccccc2Cl)s1	9	-2	4	-2	55*	3
CC(C)(C)OC(=O)NN1CC(=O)N2Cc3ccccc3C[C@@H]2C1=O	-1	1	0	-5	0	-5
Cc1cc(NC(=O)CSc2nnnn2-c2ccccc2)no1	-5	2	3	-3	3	-1
CCN(CC)C(=O)C1=C(C)N(CCCOC)C(=O)C(CC(=O)NC(c2ccccc2)c2ccccc2)C1 (stereo unspecified)	x	1	1	x	x	x
CC(=O)c1ccc(NC2=C(N3CCOCC3)C(=O)c3ccccc3C2=O)cc1	12	-85	0	35*	7	u
O=C(NCC1CCCO1)/C(=C/c1ccccc1F)NC(=O)c1ccccc1 (stereo unspecified)	-2	2	2	-1	1	2
N#Cc1ccccc1CSc1nc2ccc(NC(=O)c3ccccc3C(=O)O)cc2s1	0	-2	5	4	50*	8
